The values below come from ChEMBL document CHEMBL1151461, “Madurahydroxylactone derivatives as dual inhibitors of human immunodeficiency virus type 1 integrase and RNase H” (Antimicrob Agents Chemother, 2008).

For experiment [1], the target named is Human immunodeficiency virus type 1 integrase (Human immunodeficiency virus 1, UniProt Q7ZJM1). Put plainly: Inhibition of HIV1 recombinant integrase by electrochemiluminescent-based high-throughput strand transfer assay. The method, boiled down: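 Biotinylated, 3′-end-preprocessed donor DNA incubated 30 min at 37°C with 250 nM recombinant integrase; compound added, strand transfer started with ruthenium-labeled duplex target DNA, 60 min at 37°C; electrochemiluminescence read. IC50 as mean ± SD of ≥3 independent experiments, or single experiment where footnoted.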

Experiment [2] can be described thus: Inhibition of HIV1 RNase H by FRET high-throughput assay. Also on record: species or system Human immunodeficiency virus 1. The method, boiled down: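 3′-fluorescein/5′-DABCYL RNA/DNA hybrid (0.16 nM) preincubated with compound; reaction started with 7.5 nM HIV-1 RNase H, 30 min at room temperature, EDTA quench, fluorescence intensity read. IC50 as mean ± SD of ≥3 independent experiments, or single experiment where footnoted.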

For experiment [3], the system named is Human immunodeficiency virus 1. Put plainly: Selectivity, ratio of IC50 for HIV1 recombinant integrase to IC50 for HIV1 RNase H.
Experiment [4] concerns Human immunodeficiency virus 1. Put plainly: Selectivity, ratio of IC50 for HIV1 RNase H to IC50 for HIV1 recombinant integrase. The essentials:
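Ratio of the IC50s from two assays run on the same compounds. Integrase: a biotinylated 3′-preprocessed donor DNA was preincubated 30 min at 37°C with 250 nM recombinant HIV-1 integrase. Compound was then added, ruthenium-labelled target DNA started strand transfer, 60 min at 37°C, electrochemiluminescent read-out. RNase H: 0.16 nM 3′-fluorescein/5′-DABCYL RNA/DNA hybrid with 7.5 nM enzyme, 30 min at room temperature, EDTA quench, FRET fluorescence.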

Experiment [5] concerns the target Human immunodeficiency virus type 1 integrase (Human immunodeficiency virus 1) (UniProt Q7ZJM1). Put plainly: Selectivity for inhibition of HIV1 recombinant integrase strand transfer activity over 3'-end processing.

Molecules are shown by their SMILES.

Chain of Human immunodeficiency virus type 1 integrase (Q7ZJM1 whole entry): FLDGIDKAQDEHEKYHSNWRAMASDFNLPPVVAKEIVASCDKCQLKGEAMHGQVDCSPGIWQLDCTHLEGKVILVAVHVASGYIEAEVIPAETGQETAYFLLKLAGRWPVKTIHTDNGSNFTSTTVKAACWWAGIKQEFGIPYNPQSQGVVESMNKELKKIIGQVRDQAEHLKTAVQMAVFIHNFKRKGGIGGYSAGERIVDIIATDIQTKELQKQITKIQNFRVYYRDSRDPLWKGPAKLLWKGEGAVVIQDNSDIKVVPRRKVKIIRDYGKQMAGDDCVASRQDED
Chain of Human immunodeficiency virus type 1 integrase (Human immunodeficiency virus 1) (Q7ZJM1 as listed by the source): as the sequence (Q7ZJM1 whole entry) above

Consider `COc1c2c(c(O)c3c1C(=O)c1c(cc(O)c(C)c1O)C3=O)-c1c(cc(/C=N/NC(=O)c3ccccc3O)c(C(=O)O)c1O)CC2`, for which the IC50 – broadly, the concentration that inhibits the measured activity by half – in experiment [1] was 6.09 µM; in experiment [2], 3.54 µM.
As to `COc1c2c(c(O)c3c1C(=O)c1c(cc(O)c(C)c1O)C3=O)-c1c(cc3c(c1O)C(=O)N(N(C)C)C3O)CC2` (centres undefined), the figures for the IC50 in experiment [1] and in experiment [2] were 7.7 µM and 6.97 µM, respectively.
`COc1c2c(c(O)c3c1C(=O)c1c(cc(O)c(C)c1O)C3=O)-c1c(cc(/C=N/NC(=O)c3ccccc3)c(C(=O)O)c1O)CC2`: the figures for the IC50 in experiment [1] and in experiment [2] were 14.6 µM and 3.1 µM, respectively.
`COc1c2c(c(O)c3c1C(=O)c1c(cc(O)c(C)c1O)C3=O)-c1c(cc3cnn(C(=N)N)c(=O)c3c1O)CC2`: the IC50 in experiment [1] is 3.02 µM; in experiment [2], 5.28 µM.
As for `COc1c2c(c(OC(C)=O)c3c1C(=O)c1c(cc(OC(C)=O)c(C)c1OC(C)=O)C3=O)-c1c(cc3cnn(-c4ccccc4)c(=O)c3c1OC(C)=O)CC2`, the results for the IC50 in experiment [1] and in experiment [2] were over 333 µM and 3.14 µM, respectively. For the same compound, the Ratio IC50 in experiment [3] turned out to be 100.
For the compound `COc1c2c(c(O)c3c1C(=O)c1c(cc(O)c(C)c1O)C3=O)-c1c(cc3c(c1O)C(=O)N1C(C(=O)O)CSC31)CC2` (centres undefined), the IC50 in experiment [1] was 20 µM; in experiment [2], 15.7 µM.
For the compound `COc1c2c(c(O)c3c1C(=O)c1c(cc(O)c(C)c1O)C3=O)-c1c(cc3c(c1O)C(=O)N1c4ccccc4SC31)CC2` (centres undefined), the results for the IC50 in experiment [1] and in experiment [2] were 96 µM and 0.31 µM, respectively. In addition, the Ratio IC50 in experiment [4] is 100; in experiment [3], 10.
For `COc1c2c(c(O)c3c1C(=O)c1c(cc(O)c(C)c1O)C3=O)-c1c(cc3cn[nH]c(=O)c3c1O)CC2`, the IC50 in experiment [1] and in experiment [2] was 4.06 µM in each case.
Consider `CO/N=C/c1cc2c(c(O)c1C(=O)O)-c1c(O)c3c(c(OC)c1CC2)C(=O)c1c(cc(O)c(C)c1O)C3=O`, for which the IC50 in experiment [1] was found to be 12.5 µM; in experiment [2], 10.1 µM.
Take `CCCn1ncc2cc3c(c(O)c2c1=O)-c1c(O)c2c(c(OC)c1CC3)C(=O)c1c(cc(OC(=O)OC)c(C)c1OC(C)=O)C2=O`: the IC50 was over 333 µM in experiment [1] and 8.98 µM in experiment [2].
Take `COc1c2c(c(O)c3c1C(=O)c1c(cc(O)c(C)c1O)C3=O)-c1c(cc3c(c1O)C(=O)N1c4ccccc4CNC31)CC2` (centres undefined): the IC50 in experiment [1] came out at 108 µM; in experiment [2] it was 0.78 µM. The Ratio IC50 in experiment [3] was 100.
In the case of `COc1c2c(c(O)c3c1C(=O)c1c(cc(O)c(C)c1O)C3=O)-c1c(cc(/C=N/C34CC5CC(CC(C5)C3)C4)c(C(=O)O)c1O)CC2`, the figures for the 50% inhibitory concentration (IC50) in experiment [1] and in experiment [2] were 37 µM and 9.41 µM, respectively.
`COc1c2c(c(O)c3c1C(=O)c1c(cc(O)c(C)c1O)C3=O)-c1c(cc3cnn(-c4ccc(C(=O)O)cc4)c(=O)c3c1O)CC2`: the IC50 in experiment [1] is 3.45 µM; in experiment [2], 9.11 µM.
On to `COc1c2c(c(O)c3c1C(=O)c1c(cc(O)c(C)c1O)C3=O)-c1c(cc3c(c1O)C(=O)N1CCCNC31)CC2` (centres undefined), for which the results for the half-maximal inhibitory concentration (IC50) in experiment [1] and in experiment [2] were 56 µM and 7.16 µM, respectively.
For `CCOC(=O)Cn1ncc2cc3c(c(O)c2c1=O)-c1c(O)c2c(c(OC)c1CC3)C(=O)c1c(cc(O)c(C)c1O)C2=O`, the IC50 is 2.67 µM in experiment [1] and 2.11 µM in experiment [2].
For `COc1c2c(c(O)c3c1C(=O)c1c(cc(O)c(C)c1O)C3=O)-c1c(cc3cnn(-c4ccccc4)c(=O)c3c1O)CC2`, the fold change (FC) in experiment [5] is 20. For the same compound, the half-maximal inhibitory concentration (IC50) in experiment [1] turned out to be 0.41 µM; in experiment [2] it was 2.58 µM. Further, in experiment [4], the Ratio IC50 is 100.
Take `COc1c2c(c(O)c3c1C(=O)c1c(cc(O)c(C)c1O)C3=O)-c1c(cc(/C=N/NS(=O)(=O)c3ccc(C)cc3)c(C(=O)O)c1O)CC2`: the values for the IC50 in experiment [1] and in experiment [2] were 22 µM and 5.88 µM, respectively.
With `COc1c2c(c(O)c3c1C(=O)c1c(cc(O)c(C)c1O)C3=O)-c1c(cc(/C=N/NC(=N)N)c(C(=O)O)c1O)CC2`, the figures for the IC50 in experiment [1] and in experiment [2] were 3.15 µM and 5.65 µM, respectively.
As for `COc1c2c(c(O)c3c1C(=O)c1c(cc(O)c(C)c1O)C3=O)-c1c(cc(C(=O)O)c(C(=O)O)c1O)CC2`, the values for the IC50 in experiment [1] and in experiment [2] were 13.2 µM and 3.48 µM, respectively.
Consider `COc1c2c(c(OCc3ccccc3)c3c1C(=O)c1c(cc(OCc4ccccc4)c(C)c1OCc1ccccc1)C3=O)-c1c(cc3cnn(CC(=O)O)c(=O)c3c1OCc1ccccc1)CC2`, for which the results for the IC50 in experiment [1] and in experiment [2] were 106 µM and 22.4 µM, respectively.
For `COc1c2c(c(O)c3c1C(=O)c1c(cc(O)c(C)c1O)C3=O)-c1c(cc(/C=N/NC(C)(C)C)c(C(=O)O)c1O)CC2`, the results for the concentration for half-maximal inhibition (IC50) in experiment [1] and in experiment [2] were 122 µM and 0.69 µM, respectively. For the same compound, the Ratio IC50 in experiment [3] is over 100.
For `COC(=O)Oc1cc2c(c(O)c1C)C(=O)c1c(OC)c3c(c(O)c1C2=O)-c1c(cc2cnn(-c4ccccc4)c(=O)c2c1O)CC3`, the results for the IC50 in experiment [1] and in experiment [2] were 200 µM and 1.43 µM, respectively. Also, the Ratio IC50 in experiment [3] worked out at 100.
For `CCCn1ncc2cc3c(c(OC(C)=O)c2c1=O)-c1c(c(OC)c2c(c1OC(C)=O)C(=O)c1cc(OC(C)=O)c(C)c(OC(C)=O)c1C2=O)CC3`, the IC50 is over 333 µM in experiment [1] and 10.5 µM in experiment [2].
Turning to `COc1c2c(c(O)c3c1C(=O)c1c(cc(O)c(C)c1O)C3=O)-c1c(cc3cnn(CCOC(C)=O)c(=O)c3c1O)CC2`, the IC50 in experiment [1] was determined as 6.28 µM; in experiment [2], 8.63 µM.
The like results for `COc1c2c(c(O)c3c1C(=O)c1c(cc(O)c(C)c1O)C3=O)-c1c(cc3cnn(CC(=O)O)c(=O)c3c1O)CC2` were, in that order, 4.62 µM and 10.2 µM.
Regarding `CCCn1ncc2cc3c(c(O)c2c1=O)-c1c(O)c2c(c(OC)c1CC3)C(=O)c1c(cc(O)c(C)c1O)C2=O`, the IC50 in experiment [1] worked out at 6.34 µM; in experiment [2], 8.96 µM.
Turning to `COc1c2c(c(O)c3c1C(=O)c1c(cc(O)c(C)c1O)C3=O)-c1c(cc(C3NCc4ccccc4N3)c(C(=O)O)c1O)CC2` (centres undefined), the IC50 in experiment [1] is 40 µM; in experiment [2] it was 5.86 µM.
For `COc1c2c(c(O)c3c1C(=O)c1c(cc(O)c(C)c1O)C3=O)-c1c(cc(/C=N/Nc3ccc([N+](=O)[O-])cc3)c(C(=O)O)c1O)CC2` the same measures were 2.2 µM and 14 µM.
